Activity calls are given as the source filed them. The rule behind the calls is not given here.
Experiments:
[1] = Inhibition of Geobacillus toebii BK1 alpha-galactosidase assessed as residual hydrolysis of p-nitrophenyl-alpha-D-galactopyranoside pre-incubated for 1 hr by spectrometric analysis
How it was run: (§1)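 The enzyme was pre-incubated with inhibitor (10 µM to 1000 µM) for 1 h at 60 °C at the enzyme's optimal pH. The reaction was started with 2 mM p-nitrophenyl glycopyranoside made up in 0.025 M citrate buffer, pH 4.0. It was stopped with 0.05 M borate buffer, pH 9.8, and released p-nitrophenol was read at 405 nm against inhibitor-free controls. Ki and inhibition type came from Lineweaver–Burk plots.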

[2] = test system: Canavalia ensiformis; experiment: Inhibition of jack bean N-acetyl-beta-D-glucosaminidase assessed as p-nitrophenol release at 1 mM pre-incubated for 1 hr by spectrometric analysis
How it was run: (§2)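 Each enzyme was pre-incubated with inhibitor (10 µM to 1000 µM) at its optimal pH for 1 h at 37 °C. Hydrolysis was initiated with 2 mM p-nitrophenyl glycopyranoside substrate prepared in 0.025 M citrate, pH 4.0, and quenched with 0.05 M borate, pH 9.8. p-Nitrophenol was read at 405 nm, with controls lacking inhibitor run in parallel. Ki and mode of inhibition were derived from Lineweaver–Burk plots.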

[3] = test system: Geobacillus toebii; experiment: Competitive inhibition of Geobacillus toebii BK1 alpha-galactosidase assessed as residual hydrolysis of p-nitrophenyl-alpha-D-galactopyranoside pre-incubated for 1 hr by Lineweaver-Burk plot analysis; how it was run: as §1
[4] = test system: Canavalia ensiformis; experiment: Inhibition of jack bean N-acetyl-beta-D-glucosaminidase assessed as p-nitrophenol release at 1 mM pre-incubated for 1 hr by Lineweaver-Burk plot analysis; how it was run: as §2
[5] = test system: Canavalia ensiformis; experiment: Inhibition of jack bean alpha-mannosidase assessed as residual hydrolysis of p-nitrophenyl-alpha-D-mannopyranoside at 1 mM pre-incubated for 1 hr by Lineweaver-Burk plot analysis; how it was run: as §2
[6] = test system: Prunus dulcis; experiment: Inhibition of almond seed beta-glucosidase assessed as residual hydrolysis of p-nitrophenyl-beta-D-glucopyranoside at 1 mM pre-incubated for 1 hr by Lineweaver-Burk plot analysis; how it was run: as §2
[7] = test system: Saccharomyces cerevisiae; experiment: Inhibition of baker's yeast alpha-glucosidase assessed as residual hydrolysis of p-nitrophenyl-alpha-D-glucopyranoside at 1 mM pre-incubated for 1 hr by Lineweaver-Burk plot analysis; how it was run: as §2
[8] = test system: Prunus dulcis; experiment: Inhibition of almond seed beta-galactosidase assessed as residual hydrolysis of p-nitrophenyl-beta-D-galactopyranoside at 1 mM pre-incubated for 1 hr by Lineweaver-Burk plot analysis; how it was run: as §2
[9] = Inhibition of Geobacillus toebii BK1 alpha-galactosidase assessed as residual hydrolysis of p-nitrophenyl-alpha-D-galactopyranoside pre-incubated for 1 hr by Lineweaver-Burk plot analysis; how it was run: as §1
[10] = Inhibition of baker's yeast alpha-glucosidase assessed as residual hydrolysis of p-nitrophenyl-alpha-D-glucopyranoside pre-incubated for 1 hr by spectrometric analysis; set-up: species or system Saccharomyces cerevisiae; how it was run: as §2
[11] = Inhibition of baker's yeast alpha-glucosidase assessed as residual hydrolysis of p-nitrophenyl-alpha-D-glucopyranoside pre-incubated for 1 hr by Lineweaver-Burk plot analysis; set-up: species or system Saccharomyces cerevisiae; how it was run: as §2
[12] = test system: Geobacillus toebii; experiment: Inhibition of Geobacillus toebii BK1 alpha-galactosidase assessed as residual hydrolysis of p-nitrophenyl-alpha-D-galactopyranoside at 1 mM pre-incubated for 1 hr by Lineweaver-Burk plot analysis; how it was run: as §1
[13] = Inhibition of sweet almond beta-glucosidase; set-up: species or system Prunus dulcis; how it was run: as §2

In the case of `OCC[C@@H]1CNC[C@@H](O)[C@@H]1O`, the IC50 [1] is reported as 65 µM, the inhibition [2] is reported as less than 50% and the inhibition [3] is reported as “Active”. For the same molecule, the inhibition [4] was “inactive”, the inhibition [5] was “inactive” and the inhibition [6] was “inactive”. For the same molecule, the inhibition [7] was “inactive”, the inhibition [8] was “inactive” and the Ki [9] was 66 µM.

In the case of `OCC[C@@H]1CNC[C@H](O)[C@@H](O)[C@@H]1O`, the IC50 [10] is reported as 675 µM, the inhibition [2] is reported as less than 50% and the inhibition [4] is reported as “inactive”. The inhibition [5] was “inactive”, the inhibition [6] was “inactive” and the Ki [11] was 131 µM. The inhibition [8] was “inactive” and the inhibition [12] was “inactive”.

With `CN1C[C@@H](CCO)[C@@H](O)[C@H](O)C1` the IC50 [1] was 50 µM, the inhibition [2] was less than 50% and the inhibition [3] was “Active”. For the same molecule, the inhibition [4] was “inactive”, the inhibition [5] was “inactive” and the inhibition [6] was “inactive”. For the same molecule, the inhibition [7] was “inactive”, the inhibition [8] was “inactive” and the Ki [9] was 54 µM.

A Ki [13] of 0.11 µM was found for `OC[C@H]1CNC[C@@H](O)[C@@H]1O` [AFEGOSTAT] in this work.
